{"source": "paper PMC7862734", "about": "(Investigative Ophthalmology & Visual Science, 2021)", "molecules": {"B1": {"name": "Kinesin-derived angiogenesis inhibitor (KAI), biotinylated (peptide, UniProt Q9NQT8 1238-1260, looked up)", "peptide": "Biotin-SRGTPVDERLFLIVRVTVQLSHP-NH2", "SMILES": "CC[C@H](C)[C@H](NC(=O)[C@H](CC(C)C)NC(=O)[C@H](Cc1ccccc1)NC(=O)[C@H](CC(C)C)NC(=O)[C@H](CCCNC(=N)N)NC(=O)[C@H](CCC(=O)O)NC(=O)[C@H](CC(=O)O)NC(=O)[C@@H](NC(=O)[C@@H]1CCCN1C(=O)[C@@H](NC(=O)CNC(=O)[C@H](CCCNC(=N)N)NC(=O)[C@H](CO)NC(=O)CCCC[C@@H]1SC[C@@H]2NC(=O)N[C@@H]21)[C@@H](C)O)C(C)C)C(=O)N[C@H](C(=O)N[C@@H](CCCNC(=N)N)C(=O)N[C@H](C(=O)N[C@H](C(=O)N[C@H](C(=O)N[C@@H](CCC(N)=O)C(=O)N[C@@H](CC(C)C)C(=O)N[C@@H](CO)C(=O)N[C@@H](Cc1c[nH]cn1)C(=O)N1CCC[C@H]1C(N)=O)C(C)C)[C@@H](C)O)C(C)C)C(C)C"}}, "key": {"[1]": {"target": "cytosolic kinase domain of EGFR (Homo sapiens, UniProt P00533)", "experiment": "SPR", "format": "binding", "conditions": "protein up to 200 nM, HBS-EP, 25°C"}, "[2]": {"target": "cytosolic kinase domain of PDGFRα (Homo sapiens, UniProt P16234)", "sequence (P16234 550-1089 limits assumed)": "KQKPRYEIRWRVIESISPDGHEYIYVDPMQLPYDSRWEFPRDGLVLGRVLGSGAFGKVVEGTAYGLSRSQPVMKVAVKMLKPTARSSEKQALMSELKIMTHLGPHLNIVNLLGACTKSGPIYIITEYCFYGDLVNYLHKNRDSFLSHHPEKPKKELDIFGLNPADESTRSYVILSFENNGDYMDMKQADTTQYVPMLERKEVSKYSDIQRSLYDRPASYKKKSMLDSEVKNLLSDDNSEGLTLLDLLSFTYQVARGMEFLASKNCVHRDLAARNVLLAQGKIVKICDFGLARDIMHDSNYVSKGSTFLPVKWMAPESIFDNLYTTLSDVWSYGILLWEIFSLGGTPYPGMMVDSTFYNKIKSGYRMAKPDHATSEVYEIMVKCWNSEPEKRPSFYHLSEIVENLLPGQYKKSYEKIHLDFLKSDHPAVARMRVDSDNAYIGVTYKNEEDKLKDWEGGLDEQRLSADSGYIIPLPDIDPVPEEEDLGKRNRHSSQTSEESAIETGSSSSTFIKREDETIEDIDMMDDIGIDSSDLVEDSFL", "experiment": "SPR", "format": "binding", "conditions": "protein up to 200 nM, HBS-EP, 25°C"}, "VEGFR2": {"target": "VEGFR2 (Homo sapiens, UniProt P35968)", "sequence (P35968 20-1356)": "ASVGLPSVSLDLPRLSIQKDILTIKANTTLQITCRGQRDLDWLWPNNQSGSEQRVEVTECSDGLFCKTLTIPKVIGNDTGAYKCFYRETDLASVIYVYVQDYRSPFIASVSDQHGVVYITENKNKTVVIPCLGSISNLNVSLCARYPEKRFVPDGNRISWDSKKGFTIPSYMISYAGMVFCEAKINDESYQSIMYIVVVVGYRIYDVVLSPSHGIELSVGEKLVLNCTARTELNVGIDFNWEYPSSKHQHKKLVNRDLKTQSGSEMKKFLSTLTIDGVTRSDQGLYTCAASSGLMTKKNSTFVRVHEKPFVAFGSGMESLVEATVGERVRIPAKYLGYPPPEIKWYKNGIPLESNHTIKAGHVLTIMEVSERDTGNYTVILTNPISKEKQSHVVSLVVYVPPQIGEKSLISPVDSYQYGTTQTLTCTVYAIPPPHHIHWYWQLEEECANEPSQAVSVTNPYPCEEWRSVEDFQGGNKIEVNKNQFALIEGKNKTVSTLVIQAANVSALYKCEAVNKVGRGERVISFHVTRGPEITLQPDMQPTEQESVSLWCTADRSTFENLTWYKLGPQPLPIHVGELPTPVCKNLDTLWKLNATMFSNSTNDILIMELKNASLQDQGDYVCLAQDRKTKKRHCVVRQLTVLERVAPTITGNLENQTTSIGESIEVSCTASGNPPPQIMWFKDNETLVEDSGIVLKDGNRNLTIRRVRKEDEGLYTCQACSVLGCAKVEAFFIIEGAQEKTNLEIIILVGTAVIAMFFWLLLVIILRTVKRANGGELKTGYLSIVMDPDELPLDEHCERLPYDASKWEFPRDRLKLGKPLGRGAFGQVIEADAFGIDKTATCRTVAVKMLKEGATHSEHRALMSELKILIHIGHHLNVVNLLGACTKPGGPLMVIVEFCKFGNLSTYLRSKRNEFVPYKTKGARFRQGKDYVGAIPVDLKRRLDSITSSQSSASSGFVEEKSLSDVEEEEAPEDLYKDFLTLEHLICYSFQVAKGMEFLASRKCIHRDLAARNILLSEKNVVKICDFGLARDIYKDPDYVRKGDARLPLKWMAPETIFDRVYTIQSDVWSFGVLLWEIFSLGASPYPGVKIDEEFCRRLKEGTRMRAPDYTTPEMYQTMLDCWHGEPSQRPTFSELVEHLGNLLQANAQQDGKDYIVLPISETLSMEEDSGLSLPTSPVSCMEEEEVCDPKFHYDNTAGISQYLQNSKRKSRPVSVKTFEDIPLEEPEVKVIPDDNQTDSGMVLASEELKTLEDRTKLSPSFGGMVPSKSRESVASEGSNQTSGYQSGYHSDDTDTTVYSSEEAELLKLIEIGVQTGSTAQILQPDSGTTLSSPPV", "experiment": "Pull-down assay from HUVEC lysate, Western blotting", "format": "binding", "conditions": "biotin-peptide on streptavidin beads", "procedure,_shortened": "(§1)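 HUVEC at passage 3–6 grown in EGM2 and lysed. Lysate incubated with biotinylated test or control peptide captured on streptavidin beads. After washing, bound proteins and lysate input were immunoblotted with antibodies to VEGFR2 and Centaurin A.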"}, "[3]": {"target": "cytosolic kinase domain of PDGFRβ (Homo sapiens, UniProt P09619)", "sequence (P09619 554-1106 limits assumed)": "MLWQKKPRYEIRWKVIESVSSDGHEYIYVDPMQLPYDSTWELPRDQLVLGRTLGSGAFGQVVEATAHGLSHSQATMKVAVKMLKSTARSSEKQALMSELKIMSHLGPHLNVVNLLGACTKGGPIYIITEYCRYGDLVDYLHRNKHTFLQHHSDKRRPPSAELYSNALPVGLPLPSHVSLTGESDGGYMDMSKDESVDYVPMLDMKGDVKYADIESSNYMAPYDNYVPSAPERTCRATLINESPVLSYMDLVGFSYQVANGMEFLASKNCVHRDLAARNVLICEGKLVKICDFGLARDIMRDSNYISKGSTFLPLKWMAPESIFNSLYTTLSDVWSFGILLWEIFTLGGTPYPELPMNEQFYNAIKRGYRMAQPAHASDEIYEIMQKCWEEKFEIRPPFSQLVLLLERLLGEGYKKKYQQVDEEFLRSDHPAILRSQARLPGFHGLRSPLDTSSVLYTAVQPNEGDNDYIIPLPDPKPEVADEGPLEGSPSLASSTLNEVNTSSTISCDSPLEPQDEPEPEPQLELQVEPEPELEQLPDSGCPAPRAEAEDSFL", "experiment": "SPR", "format": "binding", "conditions": "protein up to 200 nM, HBS-EP, 25°C"}, "Centaurin alpha (CentA)": {"target": "T1, Centaurin alpha (CentA) (Homo sapiens, UniProt O75689)", "T1 sequence (O75689 1-374)": "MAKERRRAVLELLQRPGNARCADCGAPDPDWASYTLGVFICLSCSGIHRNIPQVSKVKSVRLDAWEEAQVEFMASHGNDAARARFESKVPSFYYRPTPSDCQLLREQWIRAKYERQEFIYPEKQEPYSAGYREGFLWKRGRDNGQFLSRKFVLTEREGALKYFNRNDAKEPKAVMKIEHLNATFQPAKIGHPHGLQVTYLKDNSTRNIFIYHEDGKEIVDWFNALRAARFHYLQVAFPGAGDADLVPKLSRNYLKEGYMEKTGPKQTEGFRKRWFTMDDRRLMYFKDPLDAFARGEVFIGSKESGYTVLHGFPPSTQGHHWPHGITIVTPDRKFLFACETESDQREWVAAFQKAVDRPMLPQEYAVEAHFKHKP", "experiment": "Pull-down assay from HUVEC lysate, Western blotting", "format": "binding", "conditions": "biotin-peptide on streptavidin beads", "procedure,_shortened": "as §1"}, "[4]": {"experiment": "Biodistribution after eye drop, cryosection stained with Alexa 488-streptavidin", "format": "in vivo, mouse", "conditions": "eye drop 5 µg/eye, C57BL/6, time points 10 minutes, 30 minutes, 1 hour, 2 hours, streptavidin staining"}, "[5]": {"test_system": "laser-induced CNV in C57BL/6 mice", "experiment": "Laser-induced choroidal neovascularization", "format": "in vivo, mouse", "procedure,_shortened": "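C57BL/6 mice (7 weeks). Four 532 nm laser burns per mouse (200–355 mW, 50 µm, 70 msec). Test compound given as a daily eye drop (2 or 5 µg/eye in 5 µL PBS, days 1–14 or days 7–14) or as an intravitreal injection after laser (0.5–10 µg in 2 µL PBS), against control peptide or PBS. Day-14 OCT cross-section and ILB4-stained choroidal flat-mount area, averaged per mouse.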"}, "[6]": {"conditions": "intravitreal, human eyes; cited from earlier work"}, "[7]": {"target": "Kinesin-derived angiogenesis inhibitor (KAI), biotinylated (human) (UniProt Q9NQT8)", "experiment": "SPR"}, "[8]": {"target": "recombinant cytosolic domain (789-1356 aa) of VEGFR2 (UniProt P35968 789-1356)", "sequence (P35968 789-1356)": "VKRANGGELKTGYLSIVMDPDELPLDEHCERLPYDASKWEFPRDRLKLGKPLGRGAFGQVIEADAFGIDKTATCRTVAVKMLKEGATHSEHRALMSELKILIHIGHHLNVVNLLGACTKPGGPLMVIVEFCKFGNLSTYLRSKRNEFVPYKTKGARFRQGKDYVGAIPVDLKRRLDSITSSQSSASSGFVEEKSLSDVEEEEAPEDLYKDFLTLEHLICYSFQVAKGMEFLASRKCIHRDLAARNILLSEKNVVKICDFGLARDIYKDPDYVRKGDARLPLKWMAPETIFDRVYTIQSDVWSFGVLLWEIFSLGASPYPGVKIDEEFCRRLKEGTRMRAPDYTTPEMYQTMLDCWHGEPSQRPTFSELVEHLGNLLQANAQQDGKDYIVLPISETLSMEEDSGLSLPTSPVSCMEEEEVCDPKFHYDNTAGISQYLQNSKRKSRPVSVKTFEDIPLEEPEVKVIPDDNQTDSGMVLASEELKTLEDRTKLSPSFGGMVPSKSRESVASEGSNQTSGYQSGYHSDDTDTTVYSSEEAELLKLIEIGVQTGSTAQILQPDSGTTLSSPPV", "experiment": "SPR"}}, "note": "*: point of attachment. Biotin = O=C1N[C@H]2[C@H](CS[C@H]2CCCCC(=O)*)N1"}
{"molecule": "KAI: 23 aa peptide, aa 1238-1260 of human KIF13B, minimum binding site to VEGFR2; biotinylated N-terminus, amidated C-terminus (Biotin-SRGTPVDERLFLIVRVTVQLSHP-NH2; SMILES CC[C@H](C)[C@H](NC(=O)[C@H](CC(C)C)NC(=O)[C@H](Cc1ccccc1)NC(=O)[C@H](CC(C)C)NC(=O)[C@H](CCCNC(=N)N)NC(=O)[C@H](CCC(=O)O)NC(=O)[C@H](CC(=O)O)NC(=O)[C@@H](NC(=O)[C@@H]1CCCN1C(=O)[C@@H](NC(=O)CNC(=O)[C@H](CCCNC(=N)N)NC(=O)[C@H](CO)NC(=O)CCCC[C@@H]1SC[C@@H]2NC(=O)N[C@@H]21)[C@@H](C)O)C(C)C)C(=O)N[C@H](C(=O)N[C@@H](CCCNC(=N)N)C(=O)N[C@H](C(=O)N[C@H](C(=O)N[C@H](C(=O)N[C@@H](CCC(N)=O)C(=O)N[C@@H](CC(C)C)C(=O)N[C@@H](CO)C(=O)N[C@@H](Cc1c[nH]cn1)C(=O)N1CCC[C@H]1C(N)=O)C(C)C)[C@@H](C)O)C(C)C)C(C)C)", "values": [{"measurement": "Binding of EGFR to immobilized peptide (in words)", "setting": "[1]", "value": "did not bind"}, {"measurement": "Binding of PDGFRα to immobilized peptide (in words)", "setting": "[2]", "value": "did not bind"}, {"measurement": "Interaction with VEGFR2 in pull-down", "setting": "VEGFR2", "value": "interacts"}, {"measurement": "Binding of PDGFRβ to immobilized peptide (in words)", "setting": "[3]", "value": "very weak binding"}, {"measurement": "Interaction with CentA in pull-down", "setting": "Centaurin alpha (CentA)", "value": "does not bind"}, {"measurement": "Time at which peptide was detected in the retina and choroid", "setting": "[4]", "value": 30, "unit": "min"}, {"measurement": "Regression of developed CNV", "setting": "[5]; eye drop 5 µg/eye daily from day 7 to day 14", "value": "effective to regress neovascularization"}, {"measurement": "Area of CNV measured by OCT (cross-section) vs ctrl", "setting": "[5]; eye drop 2∼5 µg/eye daily day 1 to day 14, 200 mW laser, day 14", "value": "significantly reduced"}, {"measurement": "Effect on CNV vs PBS (OCT and ILB4 staining)", "setting": "[5]; intravitreal injection 2 µg in 2 µL PBS after laser burn, 355 mW, C57BL/6, P = 0.045 (OCT), P = 0.034 (ILB4), one-way ANOVA", "value": "significantly inhibited"}]}
{"molecule": "bevacizumab", "values": [{"measurement": "Aqueous half-life", "setting": "[6]", "value": 236, "unit": "h"}]}
{"molecule": "ranibizumab", "values": [{"measurement": "Aqueous half-life", "setting": "[6]", "value": 173, "unit": "h"}]}
{"molecule": "recombinant cytosolic domain of PDGFRB (domain or fragment)", "values": [{"measurement": "Kd", "setting": "[7]", "value": "> 200", "unit": "nM"}]}
{"molecule": "B1", "values": [{"measurement": "Kd", "setting": "[8]", "value": "6.8 ± 0.6", "unit": "nM"}]}
